Laboratory results reported in ChEMBL document CHEMBL1146325, “Synthesis and antibacterial activities of new quinolone derivatives utilizing 1-azabicyclo[1.1.0]butane” (2007).
≈ marks a conversion by molar mass, not a printed value.

Legend:
Assay type in all cases: functional
[1] = tested on: Staphylococcus aureus; assay: Antibacterial activity against quinoline-susceptible methicillin-resistant Staphylococcus aureus by agar dilution method
In short: (§1)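 Read-out is the minimum inhibitory concentration (MIC), found by a conventional agar dilution procedure.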

[2] = tested on: Staphylococcus aureus; assay: Antibacterial activity against quinoline-intermediate methicillin-resistant Staphylococcus aureus by agar dilution method; in short: as §1
[3] = tested on: Staphylococcus aureus; assay: Antibacterial activity against quinoline-resistant methicillin-resistant Staphylococcus aureus by agar dilution method; in short: as §1
[4] = tested on: Enterococcus faecalis; assay: Antibacterial activity against Enterococcus faecalis by agar dilution method
In short: (§2)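 Read-out is the minimum inhibitory concentration (MIC), determined by a conventional agar dilution procedure against a panel of Gram-positive and Gram-negative bacteria.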

[5] = tested on: Moraxella catarrhalis; assay: Antibacterial activity against Moraxella catarrhalis by agar dilution method; in short: as §2
[6] = tested on: Haemophilus influenzae; assay: Antibacterial activity against Haemophilus influenzae by agar dilution method; in short: as §2
[7] = tested on: Pseudomonas aeruginosa; assay: Antibacterial activity against Pseudomonas aeruginosa by agar dilution method; in short: as §2
[8] = tested on: Streptococcus pneumoniae; assay: Antibacterial activity against Streptococcus pneumoniae by agar dilution method; in short: as §2
[9] = tested on: Escherichia coli; assay: Antibacterial activity against Escherichia coli without AcrAB efflux system by agar dilution method
[10] = tested on: Escherichia coli; assay: Antibacterial activity against Escherichia coli with AcrAB efflux system by agar dilution method

Row | SMILES | MIC [1] [µg/mL] | MIC [2] [µg/mL] | MIC [3] [µg/mL] | MIC [4] [µg/mL] | MIC [5] [µg/mL] | MIC [6] [µg/mL] | MIC [7] [µg/mL] | MIC [8] [µg/mL] | MIC [9] [µg/mL] | MIC [10] [µg/mL]
1 | C[C@H]1COc2c(N3CCN(C)CC3)c(F)cc3c(=O)c(C(=O)O)cn1c23.C[C@H]1COc2c(N3CCN(C)CC3)c(F)cc3c(=O)c(C(=O)O)cn1c23.O [LEVOFLOXACIN] | 0.5 | 4 | > 128 | 2 | 0.063 | ≤ 0.008 | 0.5 | – | – | –
2 | Cc1ccc(SC2CN(c3c(F)cc4c(=O)c(C(=O)O)cn(C5CC5)c4c3F)C2)cc1 | 2 (≈ 4.52 µM) | 32 (≈ 72.3 µM) | > 32 | 16 (≈ 36.2 µM) | 2 (≈ 4.52 µM) | 0.25 (≈ 0.565 µM) | > 32 | 32 (≈ 72.3 µM) | 32 (≈ 72.3 µM) | 32 (≈ 72.3 µM)
3 | O=C(O)c1cn(C2CC2)c2c(F)c(N3CC(Sc4nc5ccccc5o4)C3)c(F)cc2c1=O | 1 (≈ 2.13 µM) | 2 (≈ 4.26 µM) | 32 (≈ 68.2 µM) | 2 (≈ 4.26 µM) | 0.5 (≈ 1.07 µM) | 0.5 (≈ 1.07 µM) | > 32 | 2 (≈ 4.26 µM) | 8 (≈ 17 µM) | 8 (≈ 17 µM)
4 | O=C(O)c1cn(C2CC2)c2c(F)c(N3CC(N(Cc4ccccc4)Cc4ccccc4)C3)c(F)cc2c1=O | > 64 | > 64 | > 64 | > 64 | > 64 | 8 (≈ 15.5 µM) | > 64 | > 64 | 64 (≈ 124 µM) | > 64
5 | Cc1ccc(NC2CN(c3c(F)cc4c(=O)c(C(=O)O)cn(C5CC5)c4c3F)C2)cc1 | 0.031 (≈ 0.0729 µM) | 0.5 (≈ 1.18 µM) | 16 (≈ 37.6 µM) | 0.5 (≈ 1.18 µM) | 0.031 (≈ 0.0729 µM) | ≤ 0.008 | 16 (≈ 37.6 µM) | 0.5 (≈ 1.18 µM) | 0.063 (≈ 0.148 µM) | 0.5 (≈ 1.18 µM)
6 | CCOC(=O)c1ccc(NC2CN(c3c(F)cc4c(=O)c(C(=O)O)cn(C5CC5)c4c3F)C2)cc1 | 0.031 (≈ 0.0641 µM) | 1 (≈ 2.07 µM) | > 16 | 2 (≈ 4.14 µM) | 0.125 (≈ 0.259 µM) | ≤ 0.008 | > 16 | 0.125 (≈ 0.259 µM) | 0.25 (≈ 0.517 µM) | 2 (≈ 4.14 µM)
7 | COc1ccc(NC2CN(c3c(F)cc4c(=O)c(C(=O)O)cn(C5CC5)c4c3F)C2)cc1 | 0.031 (≈ 0.0702 µM) | 0.25 (≈ 0.566 µM) | 16 (≈ 36.2 µM) | 0.25 (≈ 0.566 µM) | 0.031 (≈ 0.0702 µM) | ≤ 0.008 | 4 (≈ 9.06 µM) | 0.063 (≈ 0.143 µM) | 0.031 (≈ 0.0702 µM) | 0.25 (≈ 0.566 µM)
8 | Cn1nnnc1Sc1c(F)cc2c(=O)c(C(=O)O)cn(C3CC3)c2c1F | 16 (≈ 42.2 µM) | > 16 | > 16 | > 16 | 4 (≈ 10.5 µM) | 0.125 (≈ 0.33 µM) | > 16 | > 16 | 1 (≈ 2.64 µM) | 16 (≈ 42.2 µM)
9 | O=C(O)c1cn(C2CC2)c2c(F)c(N3CC(Sc4ncccn4)C3)c(F)cc2c1=O | 0.063 (≈ 0.146 µM) | 1 (≈ 2.32 µM) | 32 (≈ 74.3 µM) | 0.25 (≈ 0.581 µM) | 0.063 (≈ 0.146 µM) | ≤ 0.008 | 8 (≈ 18.6 µM) | 1 (≈ 2.32 µM) | 1 (≈ 2.32 µM) | 1 (≈ 2.32 µM)
10 | O=C(O)c1cn(C2CC2)c2cc(N3CCNCC3)c(F)cc2c1=O [CIPROFLOXACIN] | 1 (≈ 3.02 µM) | – | > 64 | 2 (≈ 6.04 µM) | 0.063 (≈ 0.19 µM) | ≤ 0.008 | – | 4 (≈ 12.1 µM) | ≤ 0.008 | ≤ 0.008
11 | Cn1nnnc1SC1CN(c2c(F)cc3c(=O)c(C(=O)O)cn(C4CC4)c3c2F)C1 | 0.125 (≈ 0.288 µM) | 2 (≈ 4.6 µM) | > 32 | 1 (≈ 2.3 µM) | 0.063 (≈ 0.145 µM) | < 0.008 | 8 (≈ 18.4 µM) | 2 (≈ 4.6 µM) | 0.125 (≈ 0.288 µM) | 1 (≈ 2.3 µM)
12 | O=C(O)c1cn(C2CC2)c2c(F)c(N3CC(Nc4ccc(Cl)cc4)C3)c(F)cc2c1=O | 0.063 (≈ 0.141 µM) | 1 (≈ 2.24 µM) | 16 (≈ 35.9 µM) | 1 (≈ 2.24 µM) | 0.063 (≈ 0.141 µM) | ≤ 0.008 | > 16 | 0.5 (≈ 1.12 µM) | 0.125 (≈ 0.28 µM) | 1 (≈ 2.24 µM)
13 | O=C(O)c1cn(C2CC2)c2c(F)c(N3CC(Nc4ccccc4)C3)c(F)cc2c1=O | 0.016 (≈ 0.0389 µM) | 0.5 (≈ 1.22 µM) | 32 (≈ 77.8 µM) | 0.25 (≈ 0.608 µM) | 0.016 (≈ 0.0389 µM) | ≤ 0.008 | 4 (≈ 9.72 µM) | 0.25 (≈ 0.608 µM) | 0.031 (≈ 0.0754 µM) | 0.25 (≈ 0.608 µM)
14 | COc1c(N2CCNC(C)C2)c(F)cc2c(=O)c(C(=O)O)cn(C3CC3)c12 (stereo not given) [GATIFLOXACIN] | 0.25 (≈ 0.666 µM) | 2 (≈ 5.33 µM) | > 128 | 1 (≈ 2.66 µM) | 0.063 (≈ 0.168 µM) | ≤ 0.008 | 1 (≈ 2.66 µM) | 0.5 (≈ 1.33 µM) | 0.063 (≈ 0.168 µM) | 0.063 (≈ 0.168 µM)
15 | Cn1cnnc1SC1CN(c2c(F)cc3c(=O)c(C(=O)O)cn(C4CC4)c3c2F)C1 | 0.25 (≈ 0.577 µM) | 4 (≈ 9.23 µM) | > 16 | 1 (≈ 2.31 µM) | 0.123 (≈ 0.284 µM) | ≤ 0.008 | 8 (≈ 18.5 µM) | 2 (≈ 4.61 µM) | 0.25 (≈ 0.577 µM) | 1 (≈ 2.31 µM)
16 | O=C(O)c1cn(C2CC2)c2c(F)c(N3CC(Sc4nc5ccccc5s4)C3)c(F)cc2c1=O | 1 (≈ 2.06 µM) | 4 (≈ 8.24 µM) | 32 (≈ 65.9 µM) | 4 (≈ 8.24 µM) | 0.5 (≈ 1.03 µM) | 0.5 (≈ 1.03 µM) | > 32 | 4 (≈ 8.24 µM) | 8 (≈ 16.5 µM) | 8 (≈ 16.5 µM)
